What was measured:
Rattus norvegicus [1] = assay: Ulcerogenic activity in rat assessed as ulcer index at 0.14 mmol/kg, po after 6 hrs; type: toxicity, organism-based; details: in vivo
Procedure, shortened: (§1)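 Rats fasted 24 h (water allowed), then dosed orally with 0.14 mmol/kg in 1.0 mL 1% methylcellulose; vehicle controls given. Euthanized by CO2 at 6 h. Stomachs opened along the greater curvature, rinsed, and ulcers measured under magnifier lenses. UI = summed ulcer length (mm) per stomach averaged over 4 rats; mean ± SEM; one-way ANOVA with Holm–Sidak.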

[2] = biological target: T1, Prostaglandin G/H synthase 2 (Homo sapiens, UniProt P35354); assay: Inhibition of human recombinant COX2 by fluorescence assay
T1 sequence (P35354 whole entry): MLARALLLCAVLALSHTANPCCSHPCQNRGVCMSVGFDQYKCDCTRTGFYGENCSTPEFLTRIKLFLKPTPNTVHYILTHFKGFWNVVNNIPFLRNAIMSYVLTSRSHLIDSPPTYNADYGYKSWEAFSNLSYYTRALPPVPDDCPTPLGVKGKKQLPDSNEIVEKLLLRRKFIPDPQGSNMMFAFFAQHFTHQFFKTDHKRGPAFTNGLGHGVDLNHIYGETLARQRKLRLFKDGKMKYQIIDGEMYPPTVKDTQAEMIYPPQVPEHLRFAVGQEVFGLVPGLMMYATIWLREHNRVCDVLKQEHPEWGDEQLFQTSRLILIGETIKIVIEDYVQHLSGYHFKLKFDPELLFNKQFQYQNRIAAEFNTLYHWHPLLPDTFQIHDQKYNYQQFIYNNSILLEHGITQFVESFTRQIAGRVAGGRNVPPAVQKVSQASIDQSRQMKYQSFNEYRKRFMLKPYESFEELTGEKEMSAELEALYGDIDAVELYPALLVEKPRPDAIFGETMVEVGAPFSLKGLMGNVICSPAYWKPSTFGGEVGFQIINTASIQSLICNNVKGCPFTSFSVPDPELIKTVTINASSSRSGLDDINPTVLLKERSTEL

[3] = Inhibition of potato 5-LOX by EIA; design: species or system Solanum tuberosum
Procedure, shortened: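 Potato 5-LOX activity measured with an enzyme immunoassay (LOX assay kit). Mean of two determinations; deviation from the mean <10%.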

Rattus norvegicus [4] = assay: Antiinflammatory activity in rat assessed as inhibition of carrageenan-induced rat paw oedema at 0.14 mmol/kg, po after 3 hrs; type: functional
Procedure, shortened: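 Carrageenan-induced paw edema in rats. Compounds given orally, suspended in 1% aqueous methylcellulose. Test compounds dosed at 0.14 mmol, equivalent to 30 mg/kg ibuprofen. Mean ± SEM, n = 4.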

Rattus norvegicus [5] = assay: Ulcerogenic activity in rat assessed as ulcer index at 30 mg/kg, po after 6 hrs; type: toxicity, organism-based; design: dose 30 mg/kg, route oral; details: in vivo; procedure, shortened: as §1
Rattus norvegicus [6] = assay: Antiinflammatory activity in rat assessed as inhibition of carrageenan-induced rat paw oedema at 30 mg/kg, po after 3 hrs; type: functional
Procedure, shortened: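 Carrageenan-induced paw edema in rats. Compounds given orally, suspended in 1% aqueous methylcellulose. Test compounds dosed at 0.14 mmol, equivalent to 30 mg/kg ibuprofen. […] Mean ± SEM, n = 4.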

Molecule Cc1noc2c(Cc3ccccc3)nn(Cc3nnc(Nc4ccccc4)s3)c(=O)c12 has a UI (Rattus norvegicus [1]) of 0.5 mm.
For CCNc1nnc(Cn2nc(Cc3ccccc3)c3onc(C)c3c2=O)s1, the IC50 [2] was > 100 µM and the IC50 [3] was 72.8 µM.
For CNc1nnc(Cn2nc(Cc3ccc([N+](=O)[O-])cc3)c3onc(C)c3c2=O)s1, the UI (Rattus norvegicus [1]) was 0.75 mm.
For COc1ccc(Cc2nn(Cc3nnc(Nc4ccccc4)s3)c(=O)c3c(C)noc23)cc1, the IC50 [2] was > 100 µM and the IC50 [3] was 46.2 µM.
With Cc1noc2c(Cc3ccccc3)nn(Cc3n[nH]c(=S)n3-c3ccccc3)c(=O)c12 the IC50 [2] was > 100 µM and the IC50 [3] was 45.1 µM.
In the case of Cc1noc2c(Cc3ccc([N+](=O)[O-])cc3)nn(Cc3n[nH]c(=S)n3C)c(=O)c12, the UI (Rattus norvegicus [1]) is reported as 0.25 mm.
CCn1c(Cn2nc(Cc3ccc([N+](=O)[O-])cc3)c3onc(C)c3c2=O)n[nH]c1=S gave an inhibition in vivo at 140 µmol/kg (Rattus norvegicus [4]) of 38%, a UI (Rattus norvegicus [1]) of 0 mm and an IC50 [2] of 9.2 µM. For the same molecule, the IC50 [3] was 14.8 µM.
For Cc1noc2c(Cc3ccc([N+](=O)[O-])cc3)nn(Cc3n[nH]c(=S)n3-c3ccccc3)c(=O)c12, the IC50 [2] was > 100 µM and the IC50 [3] was 16.5 µM.
COc1ccc(Cc2nn(Cc3n[nH]c(=S)n3C)c(=O)c3c(C)noc23)cc1 gave a UI (Rattus norvegicus [1]) of 0.25 mm.
In the case of CCn1c(Cn2nc(Cc3ccc(OC)cc3)c3onc(C)c3c2=O)n[nH]c1=S, the IC50 [2] is reported as 2.2 µM and the IC50 [3] is reported as 8.6 µM.
For COc1ccc(Cc2nn(Cc3n[nH]c(=S)n3-c3ccccc3)c(=O)c3c(C)noc23)cc1, the UI (Rattus norvegicus [1]) was 0 mm.
O=C(O)/C=C/c1ccc(O)c(O)c1 [CAFFEIC ACID] showed an IC50 [3] of 4 µM.
Molecule CC(C)Cc1ccc(C(C)C(=O)O)cc1 (stereo not drawn) [IBUPROFEN] has a UI (Rattus norvegicus [5]) of 7 mm and an inhibition in vivo at 30 mg/kg (Rattus norvegicus [6]) of 18.5%.
Work on CC(c1cc2ccccc2s1)N(O)C(N)=O (stereo not drawn) [ZILEUTON] yielded an IC50 [3] of 1.1 µM.

From ChEMBL document CHEMBL2016541, “Synthesis and biological evaluation of isoxazolo[4,5-d]pyridazin-4-(5H)-one analogues as potent anti-inflammatory agents” (Bioorg Med Chem, 2012)
